Data: paper PMC10731006 (Heliyon, 2023)
Converted amounts (≈) assume the structure as drawn.

What was measured:
[1] = system: non-small cell lung cancer (A549) cells; experiment: MTT cytotoxicity assay, A549; assay type: cell-based, human
Method in brief: (§1)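 Cells were grown in RPMI 1640 with 10% FCS, 2 mM L-glutamine and 1% penicillin-streptomycin at 37 °C under 5% CO2. They were seeded at 1 × 10^4 cells/ml, left overnight to adhere, and exposed 96 h to test compound diluted in medium (six final levels, 1–600), with DMSO-matched and cisplatin controls. MTT at 5 mg/ml was added for 4 h, formazan dissolved in DMSO, and A540 read, in triplicate. IC50 was fitted from the data. SI = IC50 in HDF / IC50 in this line.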

[2] = system: glioblastoma (U-87 MG) cells; experiment: MTT cytotoxicity assay, U-87 MG; assay type: cell-based, human
Method in brief: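 U-87 MG cells were cultured in DMEM with 10% FCS, 2 mM L-glutamine and 1% penicillin-streptomycin at 37 °C, 5% CO2. Seeding was 1 × 10^4 cells/ml; after overnight adherence, test compound diluted in medium (six final levels, 1–600) was applied for 96 h alongside DMSO-matched and cisplatin controls. Read-out: MTT 5 mg/ml for 4 h, DMSO solubilisation, A540, in triplicate, IC50 fitted. SI = IC50 in HDF / IC50 in U87.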

[3] = ABTS radical scavenging assay
[4] = system: Bacillus cereus (ATCC 11778); experiment: Agar diffusion test, B. cereus; assay type: cell-based; settings: ATCC11778, read-out: Zone of inhibition BC
[5] = system: Staphylococcus aureus (ATCC 10145); experiment: Micro-broth dilution assay; assay type: cell-based; settings: ATCC10145, read-out: MIC SA
[6] = system: B. subtilis (ATCC 6633); experiment: Micro-broth dilution assay; assay type: cell-based; settings: Bacillus subtilis, ATCC6633, read-out: MIC BS
[7] = system: Bacillus cereus (ATCC 11778); experiment: Micro-broth dilution assay; assay type: cell-based; settings: ATCC11778, read-out: MIC BC
[8] = system: human dermal fibroblast (HDF, human dermal cell line); experiment: MTT cytotoxicity assay, normal cells; assay type: cell-based; settings: Homo sapiens, Fibroblast, 96 h, read-out: IC50 HDF
Method in brief: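 Human dermal fibroblasts were maintained in DMEM with 10% FCS, 2 mM L-glutamine and 1% penicillin-streptomycin (37 °C, 5% CO2). They were seeded at 1 × 10^4 cells/ml, allowed to adhere overnight, then treated 96 h with serially diluted test compound (six final levels, 1–600) beside DMSO-matched vehicle and cisplatin controls. Then MTT 5 mg/ml was added for 4 h, formazan taken up in DMSO, and absorbance read at 540 nm, in triplicate. IC50 was fitted.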

[9] = system: Escherichia coli (ATCC 25922); experiment: Micro-broth dilution assay; assay type: cell-based; settings: ATCC25922, read-out: MIC EC
[10] = system: breast cancer (MCF7) cells; experiment: MTT cytotoxicity assay, MCF7; assay type: cell-based, human
Method in brief: as §1

[11] = system: Pseudomonas aeruginosa (ATCC 13048); experiment: Micro-broth dilution assay; assay type: cell-based; settings: ATCC13048, read-out: MIC PA
[12] = DPPH radical scavenging assay
[13] = system: B. subtilis (ATCC 6633); experiment: Agar diffusion test, B. subtilis; assay type: cell-based; settings: Bacillus subtilis, ATCC6633, read-out: Zone of inhibition BS

For `COC(=O)c1cn(C2CC2)c2cc(N3CCN(C(=O)c4c(C)nnn4-c4ccc([N+](=O)[O-])cc4)CC3)c(F)cc2c1=O` [Compound 6e, methyl 7-(4-(1-(4-nitrophenyl)-4-methyl-1H-1,2,3-triazole-5-carbonyl)piperazin-1-yl)-1-cyclopropyl-6-fluoro-4-oxo-1,4-dihydroquinoline-3-carboxylate], the IC50 ([1]; Homo sapiens, A549, 96 h, read-out: IC50 A549) was 79 ± 4.7 µM, the “SI A549 (selectivity index)” value ([1]; IC50 in HDF / IC50 in A549, 96 h) was 1.1 and the IC50 ([2]; Homo sapiens, U-87 MG, 96 h, read-out: IC50 U87) was 45 ± 7.1 µM. The “SI U87 (selectivity index)” value ([2]; IC50 in HDF / IC50 in U87, 96 h) was 1.8, the “IC50 ± SD, ABTS” value [3] was 24.2 ± 1.0 µg/mL (≈ 42 µM) and the “% inhibition ±SD, ABTS” value ([3]; 5 μg/ml) was 14.9 ± 1.4%. For the same compound, the “% inhibition ±SD, ABTS” value ([3]; 10 μg/ml) was 37.0 ± 0.2%, the “% inhibition ±SD, ABTS” value ([3]; 25 μg/ml) was 50.3 ± 0.5% and the “% inhibition ±SD, ABTS” value ([3]; 50 μg/ml) was 71.2 ± 0.2%. The “% inhibition ±SD, ABTS” value ([3]; 100 μg/ml) was 74.3 ± 0.4%, the zone of inhibition at 100 µg/disc [4] was 10.3 ± 0.6 mm and the zone of inhibition at 300 µg/disc [4] was 11.3 ± 0.6 mm. It also gave a zone of inhibition at 500 µg/disc [4] of 13.3 ± 0.6 mm, an MIC [5] of over 500 µg/mL and an MIC [6] of over 500 µg/mL. The MIC [7] was over 500 µg/mL, the IC50 [8] was 83 ± 5.8 µM and the MIC [9] was over 500 µg/mL. The IC50 ([10]; Homo sapiens, MCF7, 96 h, read-out: IC50 MCF-7) was 58.6 ± 5.9 µM, the “SI MCF-7 (selectivity index)” value ([10]; IC50 in HDF / IC50 in MCF-7, 96 h) was 1.4 and the MIC [11] was over 500 µg/mL. The “IC50 ± SD, DPPH” value [12] was 18.5 ± 1.6 µg/mL (≈ 32.1 µM), the “% inhibition ±SD, DPPH” value ([12]; 5 μg/ml) was 17.1 ± 0.6% and the “% inhibition ±SD, DPPH” value ([12]; 10 μg/ml) was 33.8 ± 0.5%. For the same compound, the “% inhibition ±SD, DPPH” value ([12]; 25 μg/ml) was 54.5 ± 0.4%, the “% inhibition ±SD, DPPH” value ([12]; 50 μg/ml) was 60.7 ± 0.8% and the “% inhibition ±SD, DPPH” value ([12]; 100 μg/ml) was 67.9 ± 0.6%. For the same compound, the zone of inhibition at 100 µg/disc [13] was 9.6 ± 0.6 mm, the zone of inhibition at 300 µg/disc [13] was 13.1 ± 0.3 mm and the zone of inhibition at 500 µg/disc [13] was 14.3 ± 0.6 mm.
